Where a SMILES comes first, the peptide text is derived from it. [ ]: non-standard residue; d: D form. The star is where a group is joined. Tyr(Nα,Nα-allyl2) = C=CCN(CC=C)[C@@H](Cc1ccc(O)cc1)C(=O)*; Aib = CC(C)(N)C(=O)O
Experiments:
[1] = molecular target: T1, Delta-type opioid receptor (Homo sapiens, UniProt P41143); assay: Inverse agonist potency at cloned human opioid receptor delta 1; type: functional
[2] = molecular target: Mu-type opioid receptor (Homo sapiens) (UniProt P35372); assay: Ability to inhibit agonist-stimulated (DAMGO) [35S]GTP-gamma-S, binding, using cloned human Opioid receptor mu 1expressed in CHO cells; type: functional, cell-based
Mu-type opioid receptor (Homo sapiens), sequence (P35372 whole entry): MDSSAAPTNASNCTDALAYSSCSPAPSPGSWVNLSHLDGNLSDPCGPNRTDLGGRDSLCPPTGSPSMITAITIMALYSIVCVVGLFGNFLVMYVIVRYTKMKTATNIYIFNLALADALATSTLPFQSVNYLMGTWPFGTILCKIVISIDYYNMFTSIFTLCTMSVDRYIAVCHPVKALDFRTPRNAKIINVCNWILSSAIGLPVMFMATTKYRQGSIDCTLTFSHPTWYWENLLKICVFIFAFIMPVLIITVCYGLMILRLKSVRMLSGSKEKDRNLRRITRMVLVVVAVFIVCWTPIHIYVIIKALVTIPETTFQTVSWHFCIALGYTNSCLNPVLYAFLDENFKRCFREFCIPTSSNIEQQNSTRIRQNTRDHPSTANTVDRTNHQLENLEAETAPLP
Procedure, shortened: (§1)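 Agonist dose-response curves in [35S]GTPγS binding were run with and without one fixed concentration of test compound, with 10 μM GDP final. Ke = [L]/((A'/A)−1), where A' and A are agonist EC50 with and without antagonist. Mean ± SE from at least three independent experiments.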

[3] = molecular target: Opioid receptors; mu & delta (Homo sapiens) (UniProt P41143+P35372); assay: Selectivity ratio of agonist stimulated [35S]GTP-gamma-S, binding in cloned human mu-opioid receptor versus delta-opioid receptor; type: functional
Opioid receptors; mu & delta (Homo sapiens), sequence (P35372 whole entry, looked up): as the sequence (P35372 whole entry) above
Opioid receptors; mu & delta (Homo sapiens), sequence (P41143 whole entry, looked up): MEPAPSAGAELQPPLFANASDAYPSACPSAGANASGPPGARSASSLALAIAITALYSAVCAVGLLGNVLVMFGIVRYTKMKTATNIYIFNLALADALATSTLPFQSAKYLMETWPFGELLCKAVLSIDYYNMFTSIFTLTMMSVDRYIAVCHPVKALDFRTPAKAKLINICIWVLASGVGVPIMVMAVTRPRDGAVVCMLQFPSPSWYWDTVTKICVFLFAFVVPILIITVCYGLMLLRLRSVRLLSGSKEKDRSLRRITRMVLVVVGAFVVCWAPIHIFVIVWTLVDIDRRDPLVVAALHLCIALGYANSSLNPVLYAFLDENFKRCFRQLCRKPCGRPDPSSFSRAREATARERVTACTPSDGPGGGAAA

[4] = molecular target: T1, Delta-type opioid receptor; assay: [3H]-Cl-DPDPE competition binding assay using human cloned opioid receptor delta 1
[5] = molecular target: Kappa-type opioid receptor (Homo sapiens) (UniProt P41145); assay: Ability to inhibit agonist-stimulated (U69,593) [35S]GTP-gamma-S, binding, using cloned human Opioid receptor kappa 1 expressed in CHO cells; type: functional, cell-based; procedure, shortened: as §1
Kappa-type opioid receptor (Homo sapiens), sequence (P41145 whole entry): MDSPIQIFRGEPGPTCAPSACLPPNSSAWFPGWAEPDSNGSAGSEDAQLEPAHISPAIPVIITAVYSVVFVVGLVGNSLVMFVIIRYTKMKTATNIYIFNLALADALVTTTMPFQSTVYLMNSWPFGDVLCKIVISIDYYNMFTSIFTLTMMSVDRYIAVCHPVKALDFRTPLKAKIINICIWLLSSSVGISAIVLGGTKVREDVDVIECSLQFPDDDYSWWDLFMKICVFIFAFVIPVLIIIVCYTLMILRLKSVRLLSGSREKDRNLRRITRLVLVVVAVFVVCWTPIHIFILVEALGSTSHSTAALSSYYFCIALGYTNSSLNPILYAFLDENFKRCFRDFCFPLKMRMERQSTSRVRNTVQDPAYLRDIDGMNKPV

[6] = molecular target: T1, Delta-type opioid receptor; assay: Efficacy at cloned human opioid receptor delta 1, expressed as percent of basal binding
[7] = molecular target: T1, Delta-type opioid receptor; assay: Ability to inhibit agonist-stimulated (DPDPE) [35S]GTP-gamma-S, binding, using cloned human opioid receptor delta 1 expressed in CHO cells; type: functional, cell-based; procedure, shortened: as §1
[8] = molecular target: Opioid receptors; delta & kappa (Homo sapiens) (UniProt P41145+P41143); assay: Selectivity ratio of agonist stimulated [35S]GTP-gamma-S, binding in cloned human kappa-opioid receptor versus delta-opioid receptor; type: functional
Opioid receptors; delta & kappa (Homo sapiens), sequence (P41143 whole entry, looked up): as the sequence (P41143 whole entry, looked up) above
Opioid receptors; delta & kappa (Homo sapiens), sequence (P41145 whole entry, looked up): as the sequence (P41145 whole entry) above

[9] = molecular target: T1, Delta-type opioid receptor; assay: Inverse agonist potency at cloned human delta-opioid receptor; type: functional
[10] = molecular target: T1, Delta-type opioid receptor; assay: Binding affinity towards opioid receptor delta 1 expressed in CHO cells was determined by using [3H]DPDPE as radioligand; type: cell-based

T1 sequence (P41143 whole entry): as the sequence (P41143 whole entry, looked up) above

With `CC1CN(CCCc2ccccc2)C2C[C@H](NC(=O)C3(c4ccccc4)CCCC3)CC1(c1cccc(O)c1)C2` (stereo partly drawn) the IC50 [1] was 15.2 nM, the Ke [2] was 40.3 nM and the Selectivity ratio [3] was 9.5. The Ki [4] was 9.3 nM, the Ke [5] was 5.51 nM and the Basal binding [6] was 78%. The Ke [7] was 4.24 nM and the Selectivity ratio [8] was 1.3.

`Cc1ccccc1/C=C/CN1CC[C@@](C)(c2cccc(O)c2)[C@@H](C)C1` showed an IC50 [1] of 2.8 nM and a Basal binding [6] of 76%.

Work on `Oc1ccc2c3c1O[C@H]1c4[nH]c5ccccc5c4C[C@@]4(O)[C@@H](C2)N(CC2CC2)CC[C@]314` yielded a Ke [2] of 33 nM, a Ke [5] of 16.1 nM and a Ke [7] of 0.21 nM.

`CC1CN(CCCc2ccccc2)C2CC(NC(=O)C3(c4ccccc4)CCCC3)CC1(c1cccc(O)c1)C2` (racemic) was tested, and the Ke [2] was 12.2 nM, the Selectivity ratio [3] was 22 and the Ki [4] was 2.1 nM. For the same compound, the Ke [5] was 3.52 nM, the Ke [7] was 0.55 nM and the Selectivity ratio [8] was 6.4. The IC50 [9] was 2.4 nM.

Compound `CC1CN(CCCc2ccccc2)C2C[C@@H](NC(=O)C3(c4ccccc4)CCCC3)CC1(c1cccc(O)c1)C2` (single isomer, unassigned; (+)) has a Ke [2] of 8.7 nM, a Selectivity ratio [3] of 58 and a Ki [4] of 0.96 nM. For the same compound, the Ke [5] was 17.9 nM, the Ke [7] was 0.15 nM and the Selectivity ratio [8] was 119. For the same compound, the IC50 [9] was 1.8 nM.

`C=CCN(CC=C)[C@@H](Cc1ccc(O)cc1)C(=O)NC(C)(C)C(=O)NC(C)(C)C(=O)N[C@@H](Cc1ccccc1)C(=O)N[C@@H](CC(C)C)C(=O)O` ({Tyr(Nα,Nα-allyl2)}-[Aib][Aib]FL-OH) gave a Ke [2] of 42 nM, a Ki [10] of 19.1 nM and a Selectivity ratio [3] of 5.4. The Ke [5] was 339 nM, the Ke [7] was 7.85 nM and the Selectivity ratio [8] was 43.

Source: ChEMBL document CHEMBL1148374 (J Med Chem, 2004)
